Reference: ChEMBL document CHEMBL1240420, “Synthesis and biological evaluation of cinnamido linked pyrrolo[2,1-c][1,4]benzodiazepines as antimitotic agents” (Eur J Med Chem, 2010)
Structures can show the parent of a compound that is named as a salt. Calls of active or inactive are those of the source. The rule behind the calls is not given here.

What was measured:
COLO 205 = assay: Cytotoxicity against human COLO205 cells after 48 hrs by SRB assay; assay type: functional; settings: COLO 205, 48 h
Method in brief: (§1)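 Cells were grown in RPMI 1640 with 10% FBS and 2 mM L-glutamine, plated 24 h before dosing, then given continuous 48 h exposure at 0.1, 1, 10 and 100 µM in triplicate wells. Cells were fixed with cold TCA (10% final, 60 min, 4 °C), stained with 0.4% SRB in 1% acetic acid for 20 min, eluted with 10 mM Tris base, and read at 540/690 nm. GI50 was taken from [(Ti−Tz)/(C−Tz)]×100 = 50; three determinations were averaged.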

KB = assay: Cytotoxicity against human KB cells after 48 hrs by SRB assay; assay type: functional; method in brief: as §1
A2780 = assay: Cytotoxicity against human A2780 cells after 48 hrs by SRB assay; assay type: functional; settings: A2780, 48 h; method in brief: as §1
MCF7 [1] = assay: Cytotoxicity against human MCF7 cells after 48 hrs by SRB assay; assay type: functional; settings: MCF7, 48 h; method in brief: as §1
PC-3 = assay: Cytotoxicity against human PC3 cells after 48 hrs by SRB assay; assay type: functional; settings: PC-3, 48 h; method in brief: as §1
HOP-62 = assay: Cytotoxicity against human HOP62 cells after 48 hrs by SRB assay; assay type: functional; settings: HOP-62, 48 h; method in brief: as §1
[2] = Cytotoxicity against human GURAV cells after 48 hrs by SRB assay; assay type: functional; method in brief: as §1
A549 = assay: Cytotoxicity against human A549 cells after 48 hrs by SRB assay; assay type: functional; settings: A549, 48 h; method in brief: as §1
SiHa = assay: Cytotoxicity against human SiHa cells after 48 hrs by SRB assay; assay type: functional
Method in brief: (§2)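 Cells grown in RPMI 1640 with 10% FBS and 2 mM L-glutamine, plated and left 24 h at 37 °C/5% CO2, then exposed continuously for 48 h to 0.1, 1, 10 and 100 µM in triplicate wells. Fixed with cold TCA (10% final), stained with 0.4% SRB, eluted with 10 mM Tris base, read at 540 nm (690 nm reference). GI50 from [(Ti−Tz)/(C−Tz)]×100 = 50; mean of three determinations.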

ZR-75-1 = assay: Cytotoxicity against human ZR-75-1 cells after 48 hrs by SRB assay; assay type: functional; settings: ZR-75-1, 48 h; method in brief: as §2
[3] = Cytotoxicity against human DWD cells after 48 hrs by SRB assay; assay type: functional; method in brief: as §1
MCF7 [4] = assay: Cell cycle arrest in human MCF7 cells assessed as accumulation at G2/M phase after 48 hrs using FITC/propidium iodide staining by flow cytometry; assay type: functional, cell-based
Method in brief: (§3)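 MCF7 cells in 6-well plates were exposed for 48 h, harvested with trypsin–EDTA, and fixed in ice-cold 70% ethanol at 4 °C for 30 min. They were then stained with a propidium iodide solution containing trisodium citrate and Triton X-100 for 30 min in the dark. DNA content was read by flow cytometry on 20,000 events, and cells were scored by cell-cycle phase from histograms.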

MCF7 [5] = assay: Cell cycle arrest in human MCF7 cells assessed as accumulation at G0 phase after 48 hrs using FITC/propidium iodide staining by flow cytometry; assay type: functional, cell-based; method in brief: as §3
[6] = Inhibition of bovine tubulin after 3 hrs; set-up: species or system Bos taurus
Method in brief: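 Bovine brain tubulin purified by three polymerization/depolymerization cycles. A340 read every 2 min for 3 h at 37 °C, nocodazole as control. IC50 taken as the concentration halving assembly versus control.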

Bos taurus = species: Bos taurus; assay: Inhibition of bovine tubulin at 2.5 uM after 3 hrs relative to control
Tubulin (Homo sapiens) = Tubulin (Homo sapiens) (UniProt P68371+Q9H4B7+P0DPH7+P68366+Q13509+Q71U36+P04350+Q3ZCM7+P07437+P68363+Q9BQE3+Q6PEY2+Q13885+Q9BVA1+Q9BUF5); assay: Inhibition of tubulin polymerization in human MCF7 cells at 2.5 uM by immunohistochemistry; assay type: cell-based
Method in brief: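 MCF7 cells on glass cover slips exposed 48 h to 2.5 µM. Fixed with 3% paraformaldehyde/0.02% glutaraldehyde, permeabilized in −20 °C methanol, blocked with 1% BSA. Stained with mouse monoclonal anti-tubulin plus FITC secondary, then confocal imaging of microtubule network integrity. Nocodazole and taxol (2.5 µM) run as controls; untreated cells as baseline.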

MCF7 [7] = assay: Induction of apoptosis in human MCF7 cells assessed as nuclear condensation at 2 uM after 48 hrs by fluorescence microscopy; assay type: functional, cell-based
Method in brief: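 MCF7 cells on cover slips in 6-well plates treated 48 h at 1–3 µM. Nocodazole and podophyllotoxin (1 µM) served as controls. Fixed in 3% paraformaldehyde/0.02% glutaraldehyde, stained with Hoechst (5 µM, 30 min), washed in PBS and imaged by fluorescence microscopy with DAPI filters. Five fields of view examined.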

| Compound | GI50 (COLO 205) | GI50 (KB) | GI50 (A2780) | GI50 (MCF7 [1]) | GI50 (PC-3) | GI50 (HOP-62) | GI50 [2] | GI50 (A549) | GI50 (SiHa) | GI50 (ZR-75-1) | GI50 [3] | Activity (MCF7 [4]) | Activity (MCF7 [5]) | IC50 [6] | inhibition (Bos taurus) | inhibition (Tubulin (Homo sapiens)) | Activity (MCF7 [7]) |
| --- | --- | --- | --- | --- | --- | --- | --- | --- | --- | --- | --- | --- | --- | --- | --- | --- | --- |
| COc1cc2c(cc1O)N=C[C@@H]1CCCN1C2=O | 110 nM | 170 nM | 140 nM | 170 nM | 200 nM | 150 nM | 160 nM | 160 nM | 170 nM | – | – | – | – | – | – | – | – |
| COc1cc(/C=C/C(=O)N2CCN(C(=O)/C=C/c3ccc(OCCCCCOc4cc5c(cc4OC)C(=O)N4CCC[C@H]4C=N5)c(OC)c3)CC2)ccc1OCCCCCOc1cc2c(cc1OC)C(=O)N1CCC[C@H]1C=N2 | < 100 nM | 2000 nM | 160 nM | 1000 nM | < 100 nM | 180 nM | 2300 nM | 110 nM | 2000 nM | < 100 nM | < 100 nM | – | – | – | – | – | – |
| COc1cc(/C=C/C(=O)N2CCN(C(=O)/C=C/c3ccc(OCCCOc4cc5c(cc4OC)C(=O)N4CCC[C@H]4C=N5)c(OC)c3)CC2)ccc1OCCCOc1cc2c(cc1OC)C(=O)N1CCC[C@H]1C=N2 | < 100 nM | 140 nM | 120 nM | < 100 nM | 150 nM | 150 nM | 140 nM | < 100 nM | 160 nM | < 100 nM | < 100 nM | – | – | – | – | – | – |
| COc1cc(/C=C/C(=O)N2CCOCC2)ccc1OCCCCCOc1cc2c(cc1OC)C(=O)N1CCC[C@H]1C=N2 | < 100 nM | 150 nM | 140 nM | < 100 nM | < 100 nM | 170 nM | 160 nM | < 100 nM | 170 nM | < 100 nM | < 100 nM | – | – | – | – | – | – |
| COc1cc(/C=C/C(=O)N2CCN(C(=O)/C=C/c3ccc(OCCCCOc4cc5c(cc4OC)C(=O)N4CCC[C@H]4C=N5)c(OC)c3)CC2)ccc1OCCCCOc1cc2c(cc1OC)C(=O)N1CCC[C@H]1C=N2 | 150 nM | < 100 nM | < 100 nM | 150 nM | 160 nM | < 100 nM | < 100 nM | < 100 nM | < 100 nM | 150 nM | 120 nM | Active | Active | 27900 nM | 40% | Active | Active |
| COc1cc(/C=C/C(=O)N2CCN(C(=O)c3cc(OC)c(OC)c(OC)c3)CC2)ccc1OCCCCCCOc1cc2c(cc1OC)C(=O)N1CCC[C@H]1C=N2 | 2100 nM | 1900 nM | 180 nM | 180 nM | 1900 nM | 2600 nM | 1900 nM | 160 nM | 2500 nM | 210 nM | 170 nM | – | – | – | – | – | – |
| COc1cccc2c1C(=O)c1c(O)c3c(c(O)c1C2=O)C[C@@](O)(C(=O)CO)C[C@@H]3O[C@H]1C[C@H](N)[C@H](O)[C@H](C)O1 [DOXORUBICIN HYDROCHLORIDE] | 130 nM | 130 nM | < 100 nM | < 100 nM | 160 nM | 120 nM | 140 nM | < 100 nM | 150 nM | 120 nM | 120 nM | – | – | – | – | – | – |
| COc1cc(/C=C/C(=O)N2CCOCC2)ccc1OCCCCCCOc1cc2c(cc1OC)C(=O)N1CCC[C@H]1C=N2 | 150 nM | < 100 nM | < 100 nM | 150 nM | 170 nM | < 100 nM | < 100 nM | < 100 nM | < 100 nM | 140 nM | 150 nM | – | – | – | – | – | – |
| COc1cc(/C=C/C(=O)N2CCN(C(=O)c3cc(OC)c(OC)c(OC)c3)CC2)ccc1OCCCCCOc1cc2c(cc1OC)C(=O)N1CCC[C@H]1C=N2 | < 100 nM | 120 nM | 110 nM | 130 nM | 140 nM | 150 nM | 130 nM | 110 nM | 140 nM | 140 nM | < 100 nM | – | – | – | – | – | – |
| COc1cc(/C=C/C(=O)N2CCOCC2)ccc1OCCCOc1cc2c(cc1OC)C(=O)N1CCC[C@H]1C=N2 | 100 nM | < 100 nM | < 100 nM | < 100 nM | 130 nM | 140 nM | 100 nM | < 100 nM | 120 nM | 120 nM | < 100 nM | – | – | – | – | – | – |
| COc1cc(/C=C/C(=O)N2CCN(C(=O)/C=C/c3ccc(OCCCCCCOc4cc5c(cc4OC)C(=O)N4CCC[C@H]4C=N5)c(OC)c3)CC2)ccc1OCCCCCCOc1cc2c(cc1OC)C(=O)N1CCC[C@H]1C=N2 | < 100 nM | < 100 nM | < 100 nM | 1900 nM | 150 nM | < 100 nM | < 100 nM | 150 nM | < 100 nM | 210 nM | < 100 nM | – | – | – | – | – | – |
| COc1cc(/C=C/C(=O)N2CCN(C(=O)c3cc(OC)c(OC)c(OC)c3)CC2)ccc1OCCCCOc1cc2c(cc1OC)C(=O)N1CCC[C@H]1C=N2 | < 100 nM | 150 nM | 150 nM | 140 nM | < 100 nM | 170 nM | 110 nM | 120 nM | 170 nM | 150 nM | 110 nM | – | – | – | – | – | – |
